Data set [1] concerns the target T1, 3-hydroxy-3-methylglutaryl-coenzyme A reductase (Mus musculus) (UniProt Q01237).
T1 sequence (whole entry): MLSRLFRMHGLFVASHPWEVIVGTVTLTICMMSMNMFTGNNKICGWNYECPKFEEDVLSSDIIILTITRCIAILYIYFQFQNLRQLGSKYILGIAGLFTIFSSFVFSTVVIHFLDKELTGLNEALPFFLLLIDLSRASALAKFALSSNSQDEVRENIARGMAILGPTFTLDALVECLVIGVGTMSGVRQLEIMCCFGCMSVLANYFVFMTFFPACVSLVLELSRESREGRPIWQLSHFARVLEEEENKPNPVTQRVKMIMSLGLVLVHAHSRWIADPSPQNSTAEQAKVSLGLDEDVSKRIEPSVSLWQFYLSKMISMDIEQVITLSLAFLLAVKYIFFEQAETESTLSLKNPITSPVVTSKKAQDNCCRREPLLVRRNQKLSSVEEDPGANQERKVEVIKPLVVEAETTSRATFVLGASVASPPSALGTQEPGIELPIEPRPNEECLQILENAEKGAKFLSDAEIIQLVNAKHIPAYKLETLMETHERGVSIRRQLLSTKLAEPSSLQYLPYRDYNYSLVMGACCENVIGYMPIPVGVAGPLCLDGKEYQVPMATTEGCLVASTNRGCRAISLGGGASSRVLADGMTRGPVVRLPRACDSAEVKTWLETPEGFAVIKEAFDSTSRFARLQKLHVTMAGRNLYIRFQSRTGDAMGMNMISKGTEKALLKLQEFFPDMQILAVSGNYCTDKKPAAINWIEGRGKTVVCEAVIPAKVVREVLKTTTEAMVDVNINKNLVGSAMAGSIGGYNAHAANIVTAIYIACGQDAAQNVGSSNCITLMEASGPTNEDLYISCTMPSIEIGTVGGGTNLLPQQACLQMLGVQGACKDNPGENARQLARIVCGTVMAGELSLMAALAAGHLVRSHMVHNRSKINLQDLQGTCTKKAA
Nature of the data set: In Vitro evaluation for the CF1 liver enzyme activity on HMG-CoA reductase at concentration 100 uM. The procedure, abridged:
(§1)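 Liver was taken from CF1 male mice and made into 10% homogenates, which were incubated with test compound at 50, 100 or 200 µM. Each enzyme was assayed by its literature method, and protein was measured by Lowry. N = 6. Activity is expressed as % of untreated control ± SD.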

The subject of data set [2] is Rattus norvegicus. Nature of the data set: Compound was evaluated for the hypolipidemic activity at 20 mg/kg per day orally for 14 days on protein content in rat small intestine. The format is functional. The settings on record: route oral. An outline of the steps:
(§2)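 Male Sprague–Dawley rats were dosed orally for 14 days. Liver, small intestine and a 24-h fecal collection were lipid-extracted. Extracts were assayed for cholesterol (modified Liebermann–Burchard), triglyceride (enzymatic kit), neutral lipids, phospholipids and protein. Values are % of 1% CMC vehicle control, mean ± SD, N = 6.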

For data set [3], the system named is Rattus norvegicus. Description: Compound was evaluated for the hypolipidemic activity at 20 mg/kg per day orally for 14 days on triglycerides content in rat small intestine. The class given is functional. The settings on record: route oral. The procedure, abridged:
as §2

For data set [4], the system named is Mus musculus. Description: In Vivo effect for the hypolipidemic activity on Hepatic lipoprotein lipase in CF1 mice after 16 days administered orally at a dose of 10 mg/kg. The settings on record: route oral. The format is functional. The procedure, abridged: (§3)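 CF1 male mice are dosed orally at 10–60 mg/kg per day for 16 days, with 1% CMC as the control vehicle. Liver is homogenized at 10% in 0.25 M sucrose + 0.001 M EDTA, pH 7.2. Enzymes are assayed by literature methods, with Lowry protein. Activity is given as % of control (X ± SD, N = 6), with p from Student's t test.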

The target in data set [5] is T2, Sterol O-acyltransferase 1 (Mus musculus) (UniProt Q61263).
T2 sequence (whole entry): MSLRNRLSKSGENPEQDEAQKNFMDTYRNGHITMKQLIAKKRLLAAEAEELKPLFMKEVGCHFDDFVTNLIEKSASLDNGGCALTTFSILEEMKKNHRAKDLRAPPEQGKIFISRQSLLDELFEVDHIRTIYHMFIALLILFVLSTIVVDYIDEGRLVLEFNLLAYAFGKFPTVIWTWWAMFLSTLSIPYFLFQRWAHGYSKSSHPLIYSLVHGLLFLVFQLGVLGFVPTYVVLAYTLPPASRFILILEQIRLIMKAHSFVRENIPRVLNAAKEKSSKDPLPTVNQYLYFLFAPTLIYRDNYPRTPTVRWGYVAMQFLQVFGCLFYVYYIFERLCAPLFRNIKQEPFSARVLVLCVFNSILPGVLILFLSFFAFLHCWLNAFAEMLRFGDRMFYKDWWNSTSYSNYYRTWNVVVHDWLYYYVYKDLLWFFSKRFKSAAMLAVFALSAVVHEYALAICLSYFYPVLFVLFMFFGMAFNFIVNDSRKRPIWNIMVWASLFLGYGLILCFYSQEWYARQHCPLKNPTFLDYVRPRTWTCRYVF
Description: In Vitro evaluation for the CF1 liver enzyme activity on Acyl cholesterol acyltransferase at concentration 100 uM. The format is functional, tissue-based. The procedure, abridged:
as §1

Data set [6] concerns Rattus norvegicus. Nature of the data set: Compound was evaluated for the hypolipidemic activity at 20 mg/kg per day orally for 14 days on protein content in rat liver. The format is functional. The settings on record: route oral. The procedure, abridged: as §2
For data set [7], the system named is Mus musculus. Nature of the data set: Compound was evaluated for the hypolipidemic activity in CF1 male mice at a dose of 20 mg/kg orally for Serum triglyceride at 16th day. The format is functional. The settings on record: route oral. An outline of the steps:
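CF1 male mice received the agent orally in 1% CMC at 10–60 mg/kg per day. Tail-vein blood was taken on days 9 and 16. Serum cholesterol was measured by modified Liebermann–Burchard on duplicate 25-µL samples, and serum triglyceride on day 16 in duplicate 50-µL samples. Values are % of vehicle control, mean ± SD, N = 6; Student's t test.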

Data set [8] in a line: In Vitro evaluation for the CF1 liver enzyme activity on Acyl cholesterol acyltransferase at concentration 50 uM. The procedure, abridged:
as §1

Data set [9] deals with T1, 3-hydroxy-3-methylglutaryl-coenzyme A reductase (Mus musculus). Nature of the data set: In Vivo effect for the hypolipidemic activity on HMG-CoA reductase in CF1 mice after 16 days of oral administration at a dose of 40 mg/kg. On the set-up: dose 40 mg/kg. The class given is organism-based. An outline of the steps: as §3
Data set [10] has as its target Cholesterol 7-alpha-hydroxylase (Cytochrome P450 7A1) (Mus musculus, UniProt Q64505). Nature of the data set: In vitro percent Cholesterol 7-alpha-hydroxylase activity in mouse CF1 liver microsomes at 200 uM. On the set-up: species or system Microsome. The settings on record: read-out: Control. The procedure, abridged: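 Mouse liver enzymes assayed in vitro on 10% homogenates of CF1 male mouse liver, with test drug added at 50–200 μM. Each enzyme follows a published procedure. Protein is measured by Lowry. Activity is given as % of untreated control (X ± SD, N = 6).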
On the technique in general: Liver microsomes are a subcellular fraction often used to study metabolism.

Data set [11] deals with Acetyl-CoA carboxylase 1 (Mus musculus) (UniProt Q5SWU9). Nature of the data set: In Vitro evaluation for the CF1 liver enzyme activity on Acetyl-CoA carboxylase at concentration 200 uM. The procedure, abridged: as §1
Data set [12] concerns Rattus norvegicus. Description: Compound was evaluated for the hypolipidemic activity in Sprague-Dawley rats at a dose of 20 mg/kg orally for Serum triglyceride at 9th day. The settings on record: route oral. The format is functional. The procedure, abridged: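 Sprague–Dawley male rats (~350 g) received 20 mg/kg per day orally, with 1% CMC as the vehicle control; N = 6. Tail-vein blood was taken between 8:00 and 9:30 a.m. on days 9 and 16 and spun for 3 min to obtain serum. Cholesterol was measured by a modified Liebermann–Burchard reaction and triglyceride by kit. Values are % control ± SD; significance by Student's t test.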

In data set [13] the target is T1, 3-hydroxy-3-methylglutaryl-coenzyme A reductase (Mus musculus). Nature of the data set: In Vitro evaluation for the CF1 liver enzyme activity on HMG-CoA reductase at concentration 50 uM. An outline of the steps: as §1

Chain of Cholesterol 7-alpha-hydroxylase (Cytochrome P450 7A1) (Q64505 whole entry): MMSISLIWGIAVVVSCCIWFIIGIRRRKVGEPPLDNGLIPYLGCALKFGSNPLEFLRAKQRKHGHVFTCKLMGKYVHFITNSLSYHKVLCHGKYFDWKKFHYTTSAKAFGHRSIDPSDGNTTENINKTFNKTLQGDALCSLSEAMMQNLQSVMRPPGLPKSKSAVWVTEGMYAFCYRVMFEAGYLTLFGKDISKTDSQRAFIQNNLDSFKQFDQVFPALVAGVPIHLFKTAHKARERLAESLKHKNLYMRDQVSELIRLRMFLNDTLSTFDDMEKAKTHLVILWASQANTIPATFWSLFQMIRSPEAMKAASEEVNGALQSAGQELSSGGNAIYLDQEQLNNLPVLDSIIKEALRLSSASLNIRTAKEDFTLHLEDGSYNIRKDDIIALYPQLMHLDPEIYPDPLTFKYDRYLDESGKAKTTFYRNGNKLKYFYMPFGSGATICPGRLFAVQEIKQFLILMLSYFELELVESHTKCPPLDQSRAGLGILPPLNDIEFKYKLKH

Regarding `COc1ccc(C2C(=O)c3ccccc3C2=O)cc1` [ANISINDIONE], the Control in data set [1] was determined as 109%; with Rattus norvegicus [2], 102%; with Rattus norvegicus [3] it was 89%; in the data set on Mus musculus [4], 83%; in data set [5], 63%; with Rattus norvegicus [6], 100%. Further, the Control with Mus musculus [7] amounted to 48%; in data set [8], 94%; in data set [9], 114%; in data set [11] it was 67%; in the data set with Rattus norvegicus [12], 73%; in [13], 107%. Also, in [10], the activity at 200 µM was found to be 113%.

For the origin of these results see ChEMBL document CHEMBL1123129, “Hypolipidemic activity of indan-1,3-dione derivatives in rodents” (J Med Chem, 1985).
